Test results as given in ChEMBL document CHEMBL4130522, “Synthesis and Pharmacological Evaluation of Selective Histone Deacetylase 6 Inhibitors in Melanoma Models” (ACS Med Chem Lett, 2017).
Each block holds one molecule with its values, some of them ahead of it. The source made the active and inactive calls. No cut-off for these calls is given here.

Columns and labels:
[1] = molecular target: T1, Protein deacetylase HDAC6 (Homo sapiens, UniProt Q9UBN7); assay: Inhibition of recombinant human full length HDAC6 expressed in baculovirus infected Sf9 insect cells using p53 (379 to 382 residues) derived RHKKAc as substrate preincubated for 5 to 10 mins followed by substrate addition measured after 2 hrs by fluorescence assay
T1 sequence (Q9UBN7 whole entry): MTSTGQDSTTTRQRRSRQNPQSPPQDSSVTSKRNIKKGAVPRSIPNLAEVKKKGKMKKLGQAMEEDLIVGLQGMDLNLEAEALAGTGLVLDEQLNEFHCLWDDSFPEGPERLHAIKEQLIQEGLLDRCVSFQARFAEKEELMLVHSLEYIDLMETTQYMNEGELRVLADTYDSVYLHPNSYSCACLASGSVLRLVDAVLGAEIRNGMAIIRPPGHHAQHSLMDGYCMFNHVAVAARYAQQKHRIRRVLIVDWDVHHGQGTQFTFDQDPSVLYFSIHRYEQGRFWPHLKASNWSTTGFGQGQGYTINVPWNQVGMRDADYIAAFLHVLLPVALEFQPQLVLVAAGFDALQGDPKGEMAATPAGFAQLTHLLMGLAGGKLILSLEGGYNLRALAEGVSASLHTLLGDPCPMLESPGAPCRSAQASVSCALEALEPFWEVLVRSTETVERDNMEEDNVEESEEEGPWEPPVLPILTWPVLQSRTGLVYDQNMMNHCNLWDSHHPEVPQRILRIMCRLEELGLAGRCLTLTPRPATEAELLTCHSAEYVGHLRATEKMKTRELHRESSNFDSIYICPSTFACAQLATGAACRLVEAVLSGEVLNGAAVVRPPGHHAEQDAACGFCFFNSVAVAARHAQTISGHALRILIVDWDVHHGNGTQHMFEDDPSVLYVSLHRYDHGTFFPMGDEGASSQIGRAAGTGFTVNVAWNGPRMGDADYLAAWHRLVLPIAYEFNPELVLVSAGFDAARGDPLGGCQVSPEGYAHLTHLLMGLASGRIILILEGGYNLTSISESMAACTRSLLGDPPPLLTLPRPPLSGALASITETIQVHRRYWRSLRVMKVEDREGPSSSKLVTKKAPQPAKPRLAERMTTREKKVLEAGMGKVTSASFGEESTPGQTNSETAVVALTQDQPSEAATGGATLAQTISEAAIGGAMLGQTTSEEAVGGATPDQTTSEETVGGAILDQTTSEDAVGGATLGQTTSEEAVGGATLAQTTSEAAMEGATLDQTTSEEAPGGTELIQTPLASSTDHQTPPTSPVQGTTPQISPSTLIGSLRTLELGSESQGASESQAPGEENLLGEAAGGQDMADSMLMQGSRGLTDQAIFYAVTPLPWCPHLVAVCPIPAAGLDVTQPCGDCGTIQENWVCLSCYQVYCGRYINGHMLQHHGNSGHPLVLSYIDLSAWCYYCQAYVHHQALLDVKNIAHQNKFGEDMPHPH

Histone deacetylase 1 = Histone deacetylase 1 (Homo sapiens, UniProt Q13547); assay: Inhibition of recombinant human full length HDAC1 expressed in baculovirus infected Sf9 insect cells using p53 (379 to 382 residues) derived RHKKAc as substrate preincubated for 5 to 10 mins followed by substrate addition measured after 2 hrs by fluorescence assay
Histone deacetylase 1, sequence (Q13547 whole entry, the tested form may be a part): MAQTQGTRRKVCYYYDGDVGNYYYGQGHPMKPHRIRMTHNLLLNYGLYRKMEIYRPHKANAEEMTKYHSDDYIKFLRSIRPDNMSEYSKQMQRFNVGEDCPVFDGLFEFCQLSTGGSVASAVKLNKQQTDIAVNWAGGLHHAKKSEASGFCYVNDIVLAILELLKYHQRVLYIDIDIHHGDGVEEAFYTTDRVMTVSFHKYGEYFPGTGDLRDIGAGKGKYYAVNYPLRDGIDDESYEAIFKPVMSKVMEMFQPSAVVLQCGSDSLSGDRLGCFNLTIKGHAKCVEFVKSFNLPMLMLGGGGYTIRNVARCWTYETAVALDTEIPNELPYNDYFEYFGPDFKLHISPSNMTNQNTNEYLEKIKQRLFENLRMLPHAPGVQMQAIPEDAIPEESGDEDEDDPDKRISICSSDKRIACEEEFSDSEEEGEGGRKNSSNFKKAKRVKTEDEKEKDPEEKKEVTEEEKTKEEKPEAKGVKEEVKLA

[2] = Half life in mouse liver microsomes at 200 uM in presence of NADPH by LC-MS/MS analysis; format: ADME, microsome
Mus musculus [3] = assay: Antitumor activity against mouse B16-F10-luc cells xenografted in C57BL/6 mouse assessed as reduction in tumor volume at 20 mg/kg, ip administered daily for 22 days; format: functional, organism-based
Method in brief: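 C57BL/6 mice implanted subcutaneously with B16-F10-luc WT cells; daily intraperitoneal dosing at 20 mg/kg for 22 days versus vehicle group; tumor volume and survival monitored throughout.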

[4] = Half life in human liver microsomes at 200 uM in presence of NADPH by LC-MS/MS analysis; format: ADME, microsome
B16 [5] = assay: Antiproliferative activity against mouse B16 cells at 1 to 15 uM after 48 hrs by MTS assay; format: functional, cell-based
Homo sapiens = species on record: Homo sapiens; assay: Selectivity ratio of IC50 for recombinant human full length HDAC8 expressed in baculovirus infected Sf9 insect cells to IC50 for recombinant human full length HDAC6 expressed in baculovirus infected Sf9 insect cells
[6] = molecular target: T2, Protein deacetylase HDAC6 (Homo sapiens) (UniProt Q9UBN7); assay: Inhibition of HDAC6 in human WM795 cells assessed as increase in acetylated alpha-tubulin levels at 0.5 to 8 uM after 24 hrs by Western blot method; format: cell-based
T2 sequence (whole entry): T1 sequence (Q9UBN7 whole entry)
Method in brief: (§1)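 WM795 human melanoma cells were treated for 24 h across a range of concentrations. Protein extracts were run on SDS-PAGE and immunoblotted with antibodies to HDAC6, α-tubulin, acetylated α-tubulin, histone H3 and acetylated H3. A selective HDAC6 inhibitor and a pan-HDAC inhibitor were included on each blot as positive controls. Blots are representative of three independent experiments.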

[7] = molecular target: T3, Protein deacetylase HDAC6 (Mus musculus) (UniProt Q9Z2V5); assay: Inhibition of HDAC6 in mouse RAW264.7 cells assessed as decrease in IL-10 production at 3 uM after 24 hrs by ELISA; format: cell-based
T3 sequence (whole entry): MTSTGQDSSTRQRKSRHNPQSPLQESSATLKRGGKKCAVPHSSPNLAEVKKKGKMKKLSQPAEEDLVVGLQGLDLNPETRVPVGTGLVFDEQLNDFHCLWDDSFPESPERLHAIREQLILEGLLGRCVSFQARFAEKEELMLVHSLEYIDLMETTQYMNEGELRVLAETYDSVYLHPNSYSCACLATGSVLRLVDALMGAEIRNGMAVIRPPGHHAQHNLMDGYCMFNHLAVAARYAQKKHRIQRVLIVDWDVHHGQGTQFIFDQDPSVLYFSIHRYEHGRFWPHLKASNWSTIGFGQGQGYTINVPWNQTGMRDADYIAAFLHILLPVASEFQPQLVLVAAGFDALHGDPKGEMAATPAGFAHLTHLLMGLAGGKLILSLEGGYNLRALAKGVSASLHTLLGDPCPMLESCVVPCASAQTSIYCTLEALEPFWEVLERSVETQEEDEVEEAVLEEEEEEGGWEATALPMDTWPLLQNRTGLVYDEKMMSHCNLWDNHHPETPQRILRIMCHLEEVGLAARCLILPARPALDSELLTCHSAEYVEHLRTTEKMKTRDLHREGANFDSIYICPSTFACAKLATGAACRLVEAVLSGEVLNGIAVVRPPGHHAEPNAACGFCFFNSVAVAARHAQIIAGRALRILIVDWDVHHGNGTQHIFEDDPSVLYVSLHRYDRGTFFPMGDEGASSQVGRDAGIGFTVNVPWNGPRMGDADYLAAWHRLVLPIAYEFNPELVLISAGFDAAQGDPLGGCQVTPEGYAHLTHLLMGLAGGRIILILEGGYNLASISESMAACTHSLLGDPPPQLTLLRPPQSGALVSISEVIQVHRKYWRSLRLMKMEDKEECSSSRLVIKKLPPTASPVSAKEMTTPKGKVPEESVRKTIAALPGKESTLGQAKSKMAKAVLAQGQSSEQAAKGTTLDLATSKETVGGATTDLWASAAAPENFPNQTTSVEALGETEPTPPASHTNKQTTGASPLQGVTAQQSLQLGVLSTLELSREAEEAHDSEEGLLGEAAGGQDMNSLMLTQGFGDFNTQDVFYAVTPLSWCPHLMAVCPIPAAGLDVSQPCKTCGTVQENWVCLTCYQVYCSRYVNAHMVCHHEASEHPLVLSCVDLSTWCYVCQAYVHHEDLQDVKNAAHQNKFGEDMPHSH
Method in brief: (§2)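 Cells (primary peritoneal elicited macrophages from C57BL/6 mice, or RAW264.7 murine macrophages) stimulated with LPS 1 µg/mL, with or without 3 µM compound, for 24 h; supernatants collected and IL-10 quantified by ELISA; statistics versus untreated cells.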

Mus musculus [8] = species on record: Mus musculus; assay: Antiproliferative activity against mouse SM1 cells at 1 to 15 uM after 48 hrs by MTS assay; format: functional, cell-based
[9] = molecular target: T3, Protein deacetylase HDAC6 (Mus musculus); assay: Inhibition of HDAC6 in C57BL/6 mouse primary peritoneal macrophages assessed as decrease in IL-10 production at 3 uM after 24 hrs by ELISA; method in brief: as §2
[10] = molecular target: T2, Protein deacetylase HDAC6 (Homo sapiens); assay: Inhibition of HDAC6 in human WM795 cells assessed as increase in acetylated histone H3 levels at 0.5 to 8 uM after 24 hrs by Western blot method; format: cell-based; method in brief: as §1
[11] = Antitumor activity against mouse B16-F10-luc cells xenografted in C57BL/6 mouse assessed as mouse survival rate at 20 mg/kg, ip administered daily for 22 days (reference value: 40%); format: functional; settings: 528 h
Mus musculus [12] = assay: Antitumor activity against mouse B16-F10-luc cells xenografted in C57BL/6 SCID mouse assessed as tumor growth inhibition at 20 mg/kg, ip administered daily for 20 days; format: functional, organism-based
Mus musculus [13] = species on record: Mus musculus; assay: Antiproliferative activity against mouse FcMCL cells at 1 to 15 uM after 48 hrs by MTS assay; format: functional, cell-based
[14] = molecular target: T2, Protein deacetylase HDAC6 (Homo sapiens); assay: Inhibition of recombinant human full length HDAC6 expressed in baculovirus infected Sf9 insect cells up to 30 uM using p53 (379 to 382 residues) derived RHKKAc as substrate preincubated for 5 to 10 mins followed by substrate addition measured after 2 hrs by fluorescence assay
B16 [15] = assay: Antiproliferative activity against mouse B16 cells at lower concentration after 48 hrs by MTS assay; format: functional, cell-based
Mus musculus [16] = species on record: Mus musculus; assay: Antiproliferative activity against mouse FcMCL cells at lower concentration after 48 hrs by MTS assay; format: functional, cell-based

IC50 ([1]; read-out: IC50): 43 nM
IC50 (Histone deacetylase 1): 7540 nM
Structure (SMILES): CCCCN(Cc1ccc(C(=O)NO)cc1)C(=O)Nc1cc(C)ccn1

IC50 ([1]; sf9): Not Active
Structure (SMILES): CCCCN(Cc1ccc(NC(=O)[C@H](C)N)cc1)C(=O)Nc1ccccc1

IC50 ([1]; sf9): Not Active
inhibition [14]: inactive
Structure (SMILES): O=C(O)c1ccc(CN(CCCCO)C(=O)Nc2ccccc2)cc1

IC50 ([1]; read-out: IC50): 12 nM
IC50 (Histone deacetylase 1): 6130 nM
Structure (SMILES): CC(C)CN(Cc1ccc(C(=O)NO)cc1)C(=O)Nc1ccccc1

IC50 ([1]; read-out: IC50): 0.87 nM
IC50 (Histone deacetylase 1): 2910 nM
Structure (SMILES): O=C(NO)c1ccc(CN(CCCCO)C(=O)Nc2ccccc2)cc1
Ratio IC50 (Homo sapiens): > 500

IC50 ([1]; read-out: IC50): 1790 nM
IC50 (Histone deacetylase 1): > 30000 nM
Structure (SMILES): CCCCN(C(=O)Nc1cccc(N(C)C)c1)c1ccc(C(=O)NO)cc1

inhibition [6]: Active
inhibition [10]: inactive
Structure (SMILES): CCCCN(Cc1ccc(C(=O)NO)cc1)C(=O)Nc1ccccc1

IC50 ([1]; read-out: IC50): 74 nM
IC50 (Histone deacetylase 1): 14400 nM
Structure (SMILES): CCCCN(Cc1ccc(C(=O)NO)cc1)C(=O)NCCN1CCCC1

The next lines start with the molecule.

Structure (SMILES): CCCCN(Cc1ccc(NC(=O)CN)cc1)C(=O)Nc1ccccc1
IC50 ([1]; sf9): Not Active

Structure (SMILES): CCCCN(Cc1ccc(/C(N)=N/O)cc1)C(=O)Nc1ccccc1
IC50 ([1]; sf9): Not Active

Structure (SMILES): CCCCN(Cc1ccc(N(O)C=O)cc1)C(=O)Nc1ccccc1
IC50 ([1]; read-out: IC50): 1020 nM
IC50 (Histone deacetylase 1): > 30000 nM

Structure (SMILES): CCCCN(Cc1ccc(C(=O)NO)cc1)C(=O)Nc1ccc2cn[nH]c2c1
half-life at 200 µM [2]: 3.98 h
Activity (Mus musculus [3]): Active
half-life at 200 µM [4]: 6.8 h
IC50 ([1]; read-out: IC50): 1.6 nM
Activity (B16 [5]): Active
Ratio IC50 (Homo sapiens): > 500
inhibition [6]: Active
inhibition [7]: Active
Activity (Mus musculus [8]): Active
inhibition [9]: Active
inhibition [10]: inactive
survival at 20 mg/kg [11]: 100%
TGI (Mus musculus [12]): inactive
Activity (Mus musculus [13]): Active

Structure (SMILES): CCCCN(Cc1ccc(C(=O)NO)cc1)C(=O)Nc1ncccn1
IC50 ([1]; read-out: IC50): 6 nM
Activity (B16 [5]): Active
inhibition [6]: Active
Activity (Mus musculus [8]): Active
inhibition [10]: inactive
Activity (Mus musculus [13]): Active

Structure (SMILES): CCCCN(Cc1ccc(C(=O)NO)cc1)C(=O)Nc1cccc(N(C)C)c1
Activity (B16 [15]): Active
IC50 ([1]; read-out: IC50): 1.7 nM
Ratio IC50 (Homo sapiens): > 500
inhibition [6]: Active
inhibition [10]: inactive
Activity (Mus musculus [16]): Active

Structure (SMILES): CN1CCc2c(c3ccccc3n2Cc2ccc(C(=O)NO)cc2)C1
Activity (Mus musculus [3]): Active
